Published values of several laboratories.
Protocols differ between the studies behind these lines.
Effect on: cell growth or viability

Compound	cell line	technique	time	IC50 [µM]
COc1ccc(O)c(/C=N/c2nc(Oc3ccccc3)nn2-c2ccc(C(=O)O)cc2)c1	RPE-1	MTT	–	33.1
COc1cc(Nc2nccc(-c3cnn4nc(OC)ccc34)n2)cc(C(F)(F)F)c1	RL95-2	ATP luminescence	–	1
COc1cc(C)c(-c2c(C)cc(OC)c3c(=O)cc(-c4ccc(Br)cc4)oc23)c2oc(-c3ccc(Br)cc3)cc(=O)c12	HeLa	MTT	48 h	35.8
COC(=O)c1ccc(-n2nc(SC)nc2N)cc1	RPE-1	MTT	–	37.3
C#CCOc1cc(C(=O)Nc2cc(OCCCN)c3ccccc3n2)nc(C(=O)Nc2cc(OCCCN)c3ccccc3n2)c1	U2OS	ATP luminescence	72 h	2.3
COc1cc(-c2ncn(/C=C\C(=O)OC(C)C)n2)cc(C(F)(F)F)c1	NB-4	–	72 h	0.169
NCCCOc1cc(NC(=O)c2cc(OCCN)cc(C(=O)Nc3cc(OCCCN)c4ccccc4n3)n2)nc2ccccc12	U2OS	ATP luminescence	72 h	14.1
CC[C@@H](C)[C@H](N)C(=O)N1Cc2ccccc2C1	HEL	ATP luminescence	48 h	> 60
CN(C)CCOc1cc(NC(=O)c2cc(Cl)cc(C(=O)Nc3cc(OCCN(C)C)c4ccccc4n3)n2)nc2ccccc12	U2OS	ATP luminescence	72 h	2.2
CS(=O)(=O)c1nc(N)n(-c2ccc(C(=O)O)cc2)n1	RPE-1	MTT	–	34.2
CC(C)[C@H](N)C(=O)N1CCC[C@H]1B(O)O	HEL	ATP luminescence	48 h	> 60
CSc1nc(/N=C/c2cc(Br)ccc2O)n(-c2ccc(C(=O)O)cc2)n1	RPE-1	MTT	–	37.6
NCCCOc1cc(NC(=O)c2cccc(C(=O)Nc3cc(OCCCN)c4ccccc4n3)n2)nc2ccccc12	U2OS	ATP luminescence	72 h	1.5
CC1=CC(C)(C)N(Cc2ccccc2)c2ccc(O)cc21	PLC5	MTT	72 h	11
CSc1nc(/N=C/c2cc(C)ccc2O)n(-c2ccc(C(=O)O)cc2)n1	RPE-1	MTT	–	36
CN1c2ccccc2C(=O)N2[C@H](C(=O)Nc3ccc(C(=O)Nc4ccccc4N)cc3)Cc3c([nH]c4ccccc34)[C@@H]12	HEL	–	–	0.66
Cc1cc(NC(=O)c2cccc3cc(-c4cccc5[nH]nc(N)c45)ccc23)ccc1F	mouse BMDM	CCK-8	72 h	0.093
Nc1ncc(-c2cnn(C3CCNCC3)c2)cc1-c1nnc(CC2CC2)o1	NB-4	trypan blue	72 h	0.846
COc1cc(/C=N/c2nc(SC)nn2-c2ccc(C(=O)O)cc2)ccc1O	RPE-1	MTT	–	29.8
NCCOc1cc(C(=O)Nc2cc(OCCN)c3ccccc3n2)nc(C(=O)Nc2cc(OCCN)c3ccccc3n2)c1	U2OS	ATP luminescence	72 h	16.8
COC(=O)C(C)n1c(C=O)ccc1CO (centres unmarked)	Hepa-1c1c7	crystal violet	48 h	> 100
COc1ccc(O)c(/C=N/c2nc(SC)nn2-c2ccc(C(=O)O)cc2)c1	RPE-1	MTT	–	35.2
CC(C)C[C@H](NC(=O)[C@H](Cc1ccccc1)NC(=O)c1cnccn1)B(O)O	RL95-2	ATP luminescence	–	0.012
NCCCOc1cc(NC(=O)c2cc(OCc3c[nH]nn3)cc(C(=O)Nc3cc(OCCCN)c4ccccc4n3)n2)nc2ccccc12	U2OS	ATP luminescence	72 h	> 40
CSc1nc(/N=C/c2cccc(O)c2)n(-c2ccc(C(=O)O)cc2)n1	RPE-1	MTT	–	34.6
NCCOc1cc(NC(=O)c2cccc(C(=O)Nc3cc(OCCN)c4ccccc4n3)n2)nc2ccccc12	U2OS	ATP luminescence	72 h	0.7
N[C@@H](CC(=O)N1CCN(C(c2ccc(F)cc2)c2ccc(F)cc2)CC1)C(=O)N1Cc2ccccc2C1	NB-4	ATP luminescence	48 h	1.33
NCCOc1cc(C(=O)Nc2cc(OCCN3CCCC3)c3ccccc3n2)nc(C(=O)Nc2cc(OCCN3CCCC3)c3ccccc3n2)c1	U2OS	ATP luminescence	72 h	0.2
Cc1ccc(C(=O)Nc2ccc(Oc3cc4cnn(C)c4cc3-c3cn[nH]c3)c(F)c2)c(=O)n1-c1ccc(F)cc1	Hs746T	ATP luminescence	–	0.034
